Data taken from ChEMBL document CHEMBL1649151, “Urinary bactericidal activity of Doripenem versus that of levofloxacin in patients with complicated urinary tract infections or pyelonephritis” (Antimicrob Agents Chemother, 2009).
In brackets after ≈: the same amount, converted by molar mass.

Columns and labels:
Proteus mirabilis [1] = test: Antimicrobial activity against Proteus mirabilis 1134841 isolated from patient with pyelonephritis assessed as >3-log reduction in urinary bacterial titer after 16 hrs; assay type: functional, Urine
How it was run: (§1)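 Patient urine was collected on day 3 of i.v. therapy (steady state) over 4-h intervals after infusion start, stored at –80°C, and sterile filtered. It was twofold serially diluted (1:0 to 1:131,072) in the patient's own pre-dose drug-free urine, inoculated to 1.0 x 10^6–9.5 x 10^6 CFU/ml, and incubated for 18 h at 37°C. Subcultures were grown on blood agar for 24 h. The UBT is the reciprocal of the highest dilution giving >99.9% kill.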

Proteus mirabilis [2] = test: Antimicrobial activity against Proteus mirabilis 1134841 isolated from patient with pyelonephritis assessed as >3-log reduction in urinary bacterial titer after 8 hrs; assay type: functional, Urine; how it was run: as §1
Pseudomonas aeruginosa [3] = test: Antimicrobial activity against Pseudomonas aeruginosa […] assessed as >3-log reduction in urinary bacterial titer after 24 hrs; assay type: functional, Urine; how it was run: as §1
Escherichia coli [4] = test: Antimicrobial activity against Escherichia coli 1949821 B-M isolated from patient with pyelonephritis assessed as >3-log reduction in urinary bacterial titer after 12 hrs; assay type: functional, Urine
How it was run: (§2)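 Urine was collected on day 3 of i.v. therapy (steady state) over 4-h intervals from infusion start (0–4 to 20–24 h), stored at –80°C and sterile filtered. It was serially diluted twofold (1:0 up to 1:131,072) in the patient's own pre-dose drug-free urine. Microdilution used a final inoculum of 1.0 x 10^6 to 9.5 x 10^6 CFU/ml, incubated 18 h at 37°C in air. 10 µl was subcultured onto 5% blood Columbia agar for 24 h at 37°C. The bactericidal endpoint was >99.9% (>3-log) kill, reported as a reciprocal titer.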

[5] = system: Staphylococcus haemolyticus; test: Antimicrobial activity against Staphylococcus haemolyticus 1949819 B-M isolated from patient with pyelonephritis by Etest; assay type: functional
Pseudomonas aeruginosa [6] = test: Antimicrobial activity against Pseudomonas aeruginosa 1134642 isolated from patient with pyelonephritis by Etest; assay type: functional
Proteus mirabilis [7] = test: Antimicrobial activity against Proteus mirabilis 1134841 isolated from patient with pyelonephritis assessed as >3-log reduction in urinary bacterial titer after 20 hrs; assay type: functional, Urine; how it was run: as §1
Enterococcus faecalis [8] = test: Antimicrobial activity against Enterococcus faecalis 1780065 B-B isolated from patient with pyelonephritis assessed as >3-log reduction in urinary bacterial titer after 16 hrs; assay type: functional, Urine
How it was run: (§3)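 Urine was collected before dosing and on day 3 of i.v. therapy (steady state), in 4-h intervals from infusion start (0–4 to 20–24 h), stored at −80°C and sterile filtered. It was serially diluted twofold (1:0 to 1:131,072) in the patient's drug-free pre-dose urine. Microdilution used an inoculum of 1.0 x 10^6–9.5 x 10^6 CFU/ml, incubated 18 h at 37°C, then subcultured 24 h on blood agar. The endpoint was >99.9% kill, reported as reciprocal titer.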

Escherichia coli [9] = test: Antimicrobial activity against Escherichia coli 1135121 isolated from patient with pyelonephritis assessed as >3-log reduction in urinary bacterial titer after 12 hrs; assay type: functional, Urine; how it was run: as §3
Escherichia coli [10] = test: Antimicrobial activity against Escherichia coli 1135121 isolated from patient with pyelonephritis assessed as >3-log reduction in urinary bacterial titer after 16 hrs; assay type: functional, Urine; how it was run: as §3
Pseudomonas aeruginosa [11] = test: Antimicrobial activity against Pseudomonas aeruginosa ATCC 27853 isolated from patient with pyelonephritis assessed as >3-log reduction in urinary bacterial titer after 8 hrs; assay type: functional, Urine; how it was run: as §1
Pseudomonas aeruginosa [12] = test: Antimicrobial activity against Pseudomonas aeruginosa […] assessed as >3-log reduction in urinary bacterial titer after 16 hrs; assay type: functional, Urine; how it was run: as §1
Staphylococcus aureus [13] = test: Antimicrobial activity against Staphylococcus aureus 1134684 isolated from patient with pyelonephritis assessed as >3-log reduction in urinary bacterial titer after 4 hrs; assay type: functional, Urine; how it was run: as §1
Escherichia coli [14] = test: Antimicrobial activity against Escherichia coli 1889645 B-I isolated from patient with pyelonephritis by Etest; assay type: functional
Escherichia coli [15] = test: Antimicrobial activity against Escherichia coli 1135121 isolated from patient with pyelonephritis assessed as >3-log reduction in urinary bacterial titer after 8 hrs; assay type: functional, Urine; how it was run: as §3
Escherichia coli [16] = test: Antimicrobial activity against Escherichia coli 1949826 B-L isolated from patient with pyelonephritis assessed as >3-log reduction in urinary bacterial titer after 8 hrs; assay type: functional, Urine; how it was run: as §1
[17] = system: Staphylococcus epidermidis; test: Antimicrobial activity against Staphylococcus epidermidis 1949822 B-J isolated from patient with pyelonephritis by Etest; assay type: functional
Escherichia coli [18] = test: Antimicrobial activity against Escherichia coli 1949820 B-N isolated from patient with pyelonephritis assessed as >3-log reduction in urinary bacterial titer after 16 hrs; assay type: functional, Urine; how it was run: as §2
Staphylococcus aureus [19] = test: Antimicrobial activity against Staphylococcus aureus 1134684 isolated from patient with pyelonephritis assessed as >3-log reduction in urinary bacterial titer after 12 hrs; assay type: functional, Urine; how it was run: as §1
Pseudomonas aeruginosa [20] = test: Antimicrobial activity against Pseudomonas aeruginosa 1134642 isolated from patient with pyelonephritis assessed as >3-log reduction in urinary bacterial titer after 12 hrs; assay type: functional, Urine; how it was run: as §1
Pseudomonas aeruginosa [21] = test: Antimicrobial activity against Pseudomonas aeruginosa 1134642 isolated from patient with pyelonephritis assessed as >3-log reduction in urinary bacterial titer after 24 hrs; assay type: functional, Urine; how it was run: as §1
Escherichia coli [22] = test: Antimicrobial activity against Escherichia coli 1949821 B-M isolated from patient with pyelonephritis by Etest; assay type: functional
Staphylococcus aureus [23] = test: Antimicrobial activity against Staphylococcus aureus 1134684 isolated from patient with pyelonephritis assessed as >3-log reduction in urinary bacterial titer after 20 hrs; assay type: functional, Urine; how it was run: as §1
Staphylococcus aureus [24] = test: Antimicrobial activity against Staphylococcus aureus 1134684 isolated from patient with pyelonephritis assessed as >3-log reduction in urinary bacterial titer after 8 hrs; assay type: functional, Urine; how it was run: as §1
Pseudomonas aeruginosa [25] = test: Antimicrobial activity against Pseudomonas aeruginosa 1134642 isolated from patient with pyelonephritis assessed as >3-log reduction in urinary bacterial titer after 4 hrs; assay type: functional, Urine; how it was run: as §1
Escherichia coli [26] = test: Antimicrobial activity against Escherichia coli 1949820 B-N isolated from patient with pyelonephritis assessed as >3-log reduction in urinary bacterial titer after 8 hrs; assay type: functional, Urine; how it was run: as §2
Enterococcus faecalis [27] = test: Antimicrobial activity against Enterococcus faecalis 1780065 B-B isolated from patient with pyelonephritis assessed as >3-log reduction in urinary bacterial titer after 4 hrs; assay type: functional, Urine; how it was run: as §3
Escherichia coli [28] = test: Antimicrobial activity against Escherichia coli 2062717 B-P isolated from patient with pyelonephritis by Etest; assay type: functional
Escherichia coli [29] = test: Antimicrobial activity against Escherichia coli 1889645 B-I isolated from patient with pyelonephritis assessed as >3-log reduction in urinary bacterial titer after 20 hrs; assay type: functional, Urine; how it was run: as §2
Escherichia coli [30] = test: Antimicrobial activity against Escherichia coli 1889645 B-I isolated from patient with pyelonephritis assessed as >3-log reduction in urinary bacterial titer after 4 hrs; assay type: functional, Urine; how it was run: as §2
Escherichia coli [31] = test: Antimicrobial activity against Escherichia coli 2297257 B-W isolated from patient with pyelonephritis assessed as >3-log reduction in urinary bacterial titer after 12 hrs; assay type: functional, Urine
[32] = system: Staphylococcus epidermidis; test: Antimicrobial activity against Staphylococcus epidermidis 1949822 B-J isolated from patient with pyelonephritis assessed as >3-log reduction in urinary bacterial titer after 4 hrs; assay type: functional, Urine
Serratia marcescens = test: Antimicrobial activity against Serratia marcescens 2297260 B-U isolated from patient with pyelonephritis by Etest; assay type: functional
Escherichia coli [33] = test: Antimicrobial activity against Escherichia coli 1821386 B-D isolated from patient with pyelonephritis by Etest; assay type: functional
Pseudomonas aeruginosa [34] = test: Antimicrobial activity against Pseudomonas aeruginosa 1821383 B-E isolated from patient with pyelonephritis assessed as >3-log reduction in urinary bacterial titer after 8 hrs; assay type: functional, Urine
Escherichia coli [35] = test: Antimicrobial activity against Escherichia coli 2062716 B-R isolated from patient with pyelonephritis assessed as >3-log reduction in urinary bacterial titer after 24 hrs; assay type: functional, Urine; how it was run: as §1

SMILES | urinary bactericidal titer (Proteus mirabilis [1]) | urinary bactericidal titer (Proteus mirabilis [2]) | urinary bactericidal titer (Pseudomonas aeruginosa [3]) | urinary bactericidal titer (Escherichia coli [4]) | MIC (Pseudomonas aeruginosa [6]) | urinary bactericidal titer (Proteus mirabilis [7]) | Time (Enterococcus faecalis [8]) | urinary bactericidal titer (Escherichia coli [9]) | urinary bactericidal titer (Escherichia coli [10]) | urinary bactericidal titer (Pseudomonas aeruginosa [11]) | urinary bactericidal titer (Pseudomonas aeruginosa [12]) | urinary bactericidal titer (Staphylococcus aureus [13]) | urinary bactericidal titer (Escherichia coli [15]) | MIC [17] | Time (Escherichia coli [18]) | urinary bactericidal titer (Staphylococcus aureus [19]) | urinary bactericidal titer (Pseudomonas aeruginosa [20]) | urinary bactericidal titer (Pseudomonas aeruginosa [21]) | MIC (Escherichia coli [22]) | urinary bactericidal titer (Staphylococcus aureus [23]) | also measured
C[C@@H](O)[C@H]1C(=O)N2C(C(=O)O)=C(S[C@@H]3CN[C@H](CNS(N)(=O)=O)C3)[C@H](C)[C@H]12 [DORIPENEM] | 1540 reciprocal titer | 1024 reciprocal titer | 512 reciprocal titer | 32800 titer | 2 µg/mL (≈ 4.76 µM) | 8192 reciprocal titer | 48 h | 65500 titer | 8192 reciprocal titer | 1024 reciprocal titer | 1540 reciprocal titer | 8 reciprocal titer | 24600 titer | > 32 µg/mL | 8192 h | 12 reciprocal titer | 6140 reciprocal titer | 1280 reciprocal titer | ≤ 0.015 µg/mL | 8 reciprocal titer | MIC [5]: 1 µg/mL (≈ 2.38 µM); MIC (Escherichia coli [14]): 0.03 µg/mL (≈ 0.0713 µM); urinary bactericidal titer (Escherichia coli [16]): 32800 reciprocal titer; urinary bactericidal titer (Staphylococcus aureus [24]): 4 reciprocal titer; urinary bactericidal titer (Pseudomonas aeruginosa [25]): 4096 reciprocal titer; urinary bactericidal titer (Escherichia coli [26]): 12300 titer; urinary bactericidal titer (Enterococcus faecalis [27]): 128 reciprocal titer; MIC (Escherichia coli [28]): ≤ 0.015 µg/mL; urinary bactericidal titer (Escherichia coli [29]): 65500 reciprocal titer; urinary bactericidal titer (Escherichia coli [30]): 65500 reciprocal titer; urinary bactericidal titer (Escherichia coli [31]): 16400 reciprocal titer
C[C@H]1COc2c(N3CCN(C)CC3)c(F)cc3c(=O)c(C(=O)O)cn1c23.C[C@H]1COc2c(N3CCN(C)CC3)c(F)cc3c(=O)c(C(=O)O)cn1c23.O [LEVOFLOXACIN] | 0 reciprocal titer | 0 reciprocal titer | 4 reciprocal titer | 64 titer | 16 µg/mL | 0 reciprocal titer | 16 h | 3 titer | 2.5 reciprocal titer | 16 reciprocal titer | 8 reciprocal titer | 8 reciprocal titer | 8 titer | 8 µg/mL | 0.5 h | 4 reciprocal titer | 1 reciprocal titer | 0 reciprocal titer | 0.125 µg/mL | 2 reciprocal titer | urinary bactericidal titer [32]: 4 reciprocal titer; MIC (Serratia marcescens): 0.19 µg/mL; MIC (Escherichia coli [33]): < 0.03 µg/mL; urinary bactericidal titer (Pseudomonas aeruginosa [34]): 128 reciprocal titer; urinary bactericidal titer (Escherichia coli [35]): 64 reciprocal titer; urinary bactericidal titer (Staphylococcus aureus [24]): 4 reciprocal titer; urinary bactericidal titer (Pseudomonas aeruginosa [25]): 2 reciprocal titer; urinary bactericidal titer (Escherichia coli [26]): 2 titer; urinary bactericidal titer (Enterococcus faecalis [27]): 32 reciprocal titer; MIC (Escherichia coli [28]): 8 µg/mL
